Test results as given in article PMC11247637 (ACS Medicinal Chemistry Letters, 2024).

Assays:
[1] = Metabolic stability in rat hepatocytes; format: in vitro ADME
Procedure, shortened: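 Intrinsic clearance was measured in rat hepatocyte incubations and expressed as μL/min/1 × 10^6 cells.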

[2] = target: T1, Full length MUS81-EME1 (Homo sapiens, UniProt Q96NY9); assay: MUS81-EME1 biochemical enzyme-inhibition assay; conditions: for improvement in biochemical activity: compared to 18; for improvement in biochemical activity (IC50): compared with pyrimidinone 15
T1 sequence (Q96NY9 1-551): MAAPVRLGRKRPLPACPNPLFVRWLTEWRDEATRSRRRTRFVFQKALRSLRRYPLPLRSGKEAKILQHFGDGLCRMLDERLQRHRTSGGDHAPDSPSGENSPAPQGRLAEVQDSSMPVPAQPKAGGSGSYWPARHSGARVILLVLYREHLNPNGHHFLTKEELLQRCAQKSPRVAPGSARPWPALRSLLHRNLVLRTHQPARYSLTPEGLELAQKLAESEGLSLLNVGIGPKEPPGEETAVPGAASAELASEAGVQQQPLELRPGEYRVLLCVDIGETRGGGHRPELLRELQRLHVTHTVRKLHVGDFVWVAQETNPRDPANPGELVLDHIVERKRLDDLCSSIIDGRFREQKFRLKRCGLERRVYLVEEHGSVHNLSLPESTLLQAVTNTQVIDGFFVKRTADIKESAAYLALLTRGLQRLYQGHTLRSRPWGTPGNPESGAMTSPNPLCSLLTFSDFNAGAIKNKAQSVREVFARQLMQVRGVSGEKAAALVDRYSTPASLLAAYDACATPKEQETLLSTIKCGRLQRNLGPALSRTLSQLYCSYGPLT
T1 sequence (Q96AY2 1-570 partner): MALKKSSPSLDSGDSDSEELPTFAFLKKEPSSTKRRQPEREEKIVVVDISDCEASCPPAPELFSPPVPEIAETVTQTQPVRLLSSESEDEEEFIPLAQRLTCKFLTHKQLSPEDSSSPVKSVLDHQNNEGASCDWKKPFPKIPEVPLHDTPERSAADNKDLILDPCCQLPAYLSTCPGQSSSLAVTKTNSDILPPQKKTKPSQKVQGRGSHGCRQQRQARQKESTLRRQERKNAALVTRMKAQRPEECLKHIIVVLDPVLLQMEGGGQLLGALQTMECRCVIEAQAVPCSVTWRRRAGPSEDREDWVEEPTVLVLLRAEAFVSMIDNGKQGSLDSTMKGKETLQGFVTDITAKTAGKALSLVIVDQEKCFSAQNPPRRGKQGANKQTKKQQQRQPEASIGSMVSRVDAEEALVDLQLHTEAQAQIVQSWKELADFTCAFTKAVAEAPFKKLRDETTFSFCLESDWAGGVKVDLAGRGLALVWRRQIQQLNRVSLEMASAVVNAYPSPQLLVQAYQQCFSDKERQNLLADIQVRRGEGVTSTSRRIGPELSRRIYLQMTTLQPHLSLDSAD
Procedure, shortened: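 LE was calculated as 1.37 × pIC50/HAC and LLE as pIC50 − LogD. LogD was measured by shake-flask partition between octanol and water at pH 7.4. IC50 values are the geometric mean ± SEM of at least three determinations.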

[3] = target: T2, MUS81-EME1 heterodimer (MUS81 residues 246-551; EME1 residues 246-570) (Homo sapiens, UniProt Q96NY9); assay: Surface plasmon resonance; format: binding; conditions: SPR affinity; for increase in affinity: compared with 5
T2 sequence (Q96NY9 246-551): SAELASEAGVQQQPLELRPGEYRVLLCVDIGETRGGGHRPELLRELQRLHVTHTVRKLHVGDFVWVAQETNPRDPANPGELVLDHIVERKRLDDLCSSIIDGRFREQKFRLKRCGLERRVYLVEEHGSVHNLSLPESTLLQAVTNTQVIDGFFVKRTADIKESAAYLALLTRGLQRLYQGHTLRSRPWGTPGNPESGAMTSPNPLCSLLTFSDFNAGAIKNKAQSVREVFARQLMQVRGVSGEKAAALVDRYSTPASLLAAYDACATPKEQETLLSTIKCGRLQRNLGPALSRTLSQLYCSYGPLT
T2 sequence (Q96AY2 246-570 partner limits assumed): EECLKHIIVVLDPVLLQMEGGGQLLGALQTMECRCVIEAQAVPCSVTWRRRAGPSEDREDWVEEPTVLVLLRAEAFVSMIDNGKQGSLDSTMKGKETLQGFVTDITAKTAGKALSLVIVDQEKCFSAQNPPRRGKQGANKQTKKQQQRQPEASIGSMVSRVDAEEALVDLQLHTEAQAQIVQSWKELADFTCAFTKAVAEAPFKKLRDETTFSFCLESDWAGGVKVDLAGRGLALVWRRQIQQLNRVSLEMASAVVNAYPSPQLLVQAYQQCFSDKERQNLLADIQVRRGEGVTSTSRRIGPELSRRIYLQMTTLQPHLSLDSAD
Procedure, shortened: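 Kd values for binding to MUS81-EME1 were measured by SPR. Affinities are the geometric mean with geometric standard deviation of at least three determinations.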

[4] = target: safety panel of 22 common off-targets, comprising enzymes, receptors and ion channels (e.g., COX2, PDEs, INSR, GABA, NMDA, CaV-L); assay: Eurofins SafetyScreen panel of 22 common off-targets; format: biochemical; conditions: read-out: IC50 against safety panel off-targets

O=C(O)c1cn(-c2ccc(-c3ccc(C(=O)N4CCNCC4)cc3)cc2)cc(O)c1=O [Compound 23]
rHep Clint [1]: 11 μL/min/1 × 10^6 cells | improvement in biochemical activity [2]: approximately 2 fold

O=C(O)c1cn(-c2ccc(-c3ccccc3)cc2)cc(O)c1=O [Compound 18]
improvement in biochemical activity (IC50) [2]: approximately 3 fold

O=C(O)c1nc(-c2ccccc2)nc(O)c1O [Compound 5]
increase in potency ([3]; compared with methyl ester 1): ~20 fold

N#Cc1cc(-c2ccc(C(=O)N3CCNCC3)cc2)ccc1-n1cc(O)c(=O)c(C(=O)O)c1 [Compound 24]
IC50 [4]: > 100 µM | rHep Clint [1]: 10 μL/min/1 × 10^6 cells | improvement in biochemical activity [2]: approximately 2 fold

O=C(O)c1nc(-c2ccc3ccccc3c2)[nH]c(=O)c1O [Compound 12]
increase in affinity [3]: ~2 fold

O=C(O)c1nc(-c2ccc(N3CCNCC3)cc2)[nH]c(=O)c1O [Compound 17]
improvement in biochemical activity (IC50) [2]: ~2 fold

O=C(O)c1nc(-c2ccc(Br)cc2)nc(O)c1O [Compound 11]
increase in affinity [3]: ~2 fold

O=C(O)c1nc(-c2ccc(Cl)cc2)nc(O)c1O [Compound 10]
increase in affinity [3]: ~2 fold

Cc1nc(C(=O)O)c(O)c(=O)[nH]1 [Compound 6]
drop in potency ([3]; compared with acid 5): ~20 fold
